Source: ChEMBL document CHEMBL3393003, “1,2,3,9b-Tetrahydro-5H-imidazo[2,1-a]isoindol-5-ones as a new class of respiratory syncytial virus (RSV) fusion inhibitors. Part 2: identification of BTA9881 as a preclinical candidate” (Bioorg Med Chem Lett, 2015)

Experiments:
[1] = system: Respiratory syncytial virus; experiment: Antiviral activity against respiratory syncytial virus A2 infected in human Hep2 cells assessed as reduction in virus-induced cytopathic effect after 5 days by MTT assay; type: functional, organism-based; settings: A2, HEp-2, 120 h
Outline: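 HEp2 cells (1.0 × 10⁴/well) infected at low moi (RSV A2 at moi 0.01) and added to serial compound dilutions; incubated 5 days at 37 °C, 5% CO₂. CPE read by MTT (1 mg/ml) metabolism after 2 h incubation.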

[2] = Cytotoxicity against human Hep2 cells assessed as reduction in cell viability after 5 days by MTT assay; type: cell-based, HEp-2
Outline: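 Uninfected HEp2 cells (1.0 × 10⁴/well) exposed to serial compound dilutions for 5 days at 37 °C, 5% CO₂. Viability read by MTT (1 mg/ml) metabolism after 2 h incubation.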

[3] = system: Respiratory syncytial virus; experiment: Potency shift index, ratio of EC50 for respiratory syncytial virus A2 infected in human Hep2 in presence of 1.5 mg/mL Alpha-1-acid glycoprotein to EC50 for respiratory syncytial virus A2 infected in human Hep2 in absence of Alpha-1-acid glycoprotein; type: functional
[4] = Elimination half life in Sprague-Dawley rat at 0.9 mg/kg, iv; type: ADME, organism-based; set-up: dose 0.9 mg/kg, route intravenous; settings: in vivo, read-out: beta t1/2 (converted)
[5] = Plasma clearance in Sprague-Dawley rat at 0.9 mg/kg, iv; type: ADME, organism-based; set-up: dose 0.9 mg/kg, route intravenous
[6] = Apparent volume of distribution in Sprague-Dawley rat at 0.9 mg/kg, iv; type: ADME, organism-based; set-up: dose 0.9 mg/kg, route intravenous; settings: in vivo, read-out: Vz
[7] = Elimination half life in Sprague-Dawley rat at 19 mg/kg, po; type: ADME, organism-based; set-up: dose 19 mg/kg, route oral; settings: in vivo, read-out: beta t1/2 (converted)
Outline: (§1)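 Male Sprague Dawley rats, n = 2, oral dose as suspension in hydroxypropylmethylcellulose, in carboxymethylcellulose, or in 0.5% HPMC/0.5% benzyl alcohol/0.4% Tween80. Cmax (µM), T1/2 and F (%) derived from plasma levels.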

[8] = Cmax in Sprague-Dawley rat at 19 mg/kg, po; type: ADME, organism-based; set-up: dose 19 mg/kg, route oral; settings: in vivo; outline: as §1
[9] = Oral bioavailability in Sprague-Dawley rat at 19 mg/kg; type: ADME, organism-based; settings: in vivo; outline: as §1
[10] = Drug metabolism in iv dosed Sprague-Dawley rat urine assessed as formation of pyridine N-oxides level; type: ADME, organism-based; settings: in vivo
[11] = Drug metabolism in orally dosed Sprague-Dawley rat urine assessed as formation of pyridine N-oxides level; type: ADME, organism-based; settings: in vivo, po
Plasma [12] = experiment: Drug metabolism in iv dosed Sprague-Dawley rat plasma assessed as formation of pyridine N-oxides level; type: ADME, organism-based; settings: in vivo
Plasma [13] = experiment: Drug metabolism in orally dosed Sprague-Dawley rat plasma assessed as formation of pyridine N-oxides level; type: ADME, organism-based; settings: in vivo, po

With `O=C(c1cc2ccccc2o1)N1CCN2C(=O)c3ccncc3C12c1ccc(Cl)cc1` (racemic) as the compound, how does the EC50 [1] read?
The EC50 was 6400 nM.

And the CC50 at 120 h [2]?
Its CC50 at 120 h is over 17000 nM.

What does the source list for `O=C(c1ccoc1)N1CCN2C(=O)c3ccncc3C12c1ccc(Cl)cc1` (racemic)?
EC50 [1]: 96 nM; Ratio EC50 [3]: 2.4; CC50 at 120 h [2]: > 19000 nM

With `O=C(c1ccon1)N1CCN2C(=O)c3ccncc3C12c1ccc(Cl)cc1` (racemic) as the compound, how does the EC50 [1] read?
The EC50 was 180 nM.

What about the “Ratio EC50” value [3] of the same compound?
Its value is 11.

What about the CC50 at 120 h [2] of the same compound?
The CC50 at 120 h was over 20000 nM.

With `Cc1cc(C(=O)N2CCN3C(=O)c4ccncc4C32c2ccc(Cl)cc2)c(C)o1` (racemic) as the compound, how does the EC50 [1] read?
The EC50 was 120 nM.

What about the “Ratio EC50” value [3] of the same compound?
The value was 14.

What about the CC50 at 120 h [2] of the same compound?
Its CC50 at 120 h is over 18000 nM.

Which EC50 [1] does the source give for `Cc1oc(-c2ccccc2)cc1C(=O)N1CCN2C(=O)c3ccncc3C21c1ccc(Cl)cc1` (racemic) here?
The EC50 was 1600 nM.

What about the CC50 at 120 h [2] of the same compound?
The CC50 at 120 h was over 15000 nM.

Which EC50 [1] does the source give for `O=C(c1cccs1)N1CCN2C(=O)c3ccncc3C12c1ccc(Cl)cc1` (racemic) here?
Its EC50 is 130 nM.

What about the “Ratio EC50” value [3] of the same compound?
The value was 12.

And the CC50 at 120 h [2]?
The CC50 at 120 h was over 18000 nM.

Which EC50 [1] does the source give for `O=C(c1ccsc1)N1CCN2C(=O)c3ccncc3C12c1ccc(Cl)cc1` (racemic) here?
The EC50 was 170 nM.

And the “Ratio EC50” value [3]?
Its value is 27.

What about the CC50 at 120 h [2] of the same compound?
Its CC50 at 120 h is over 18000 nM.

With `O=C(c1cscn1)N1CCN2C(=O)c3ccncc3C12c1ccc(Cl)cc1` (racemic) as the compound, how does the EC50 [1] read?
Its EC50 is 180 nM.

What about the “Ratio EC50” value [3] of the same compound?
Its value is 16.

What about the CC50 at 120 h [2] of the same compound?
The CC50 at 120 h was over 18000 nM.

For `Cc1nc(C(=O)N2CCN3C(=O)c4ccncc4C23c2ccc(Cl)cc2)cs1` (racemic), which EC50 [1] is on record?
Its EC50 is 73 nM.

What about the “Ratio EC50” value [3] of the same compound?
Its value is 5.7.

What about the CC50 at 120 h [2] of the same compound?
The CC50 at 120 h was over 18000 nM.

Which EC50 [1] does the source give for `O=C(c1csc(-c2cccs2)n1)N1CCN2C(=O)c3ccncc3C12c1ccc(Cl)cc1` (racemic) here?
The EC50 was 27 nM.

And the “Ratio EC50” value [3]?
The value was 16.

What about the CC50 at 120 h [2] of the same compound?
Its CC50 at 120 h is over 15000 nM.

Which EC50 [1] does the source give for `O=C(c1csc(-c2cccnc2)n1)N1CCN2C(=O)c3ccncc3C12c1ccc(Cl)cc1` (racemic) here?
The EC50 was 25 nM.

And the “Ratio EC50” value [3]?
The value was 10.

And the CC50 at 120 h [2]?
The CC50 at 120 h was over 15000 nM.

What does the source list for `O=C(c1csc(-c2ccncc2)n1)N1CCN2C(=O)c3ccncc3C12c1ccc(Cl)cc1` (racemic)?
EC50 [1]: 2300 nM; CC50 at 120 h [2]: > 15000 nM

With `Cn1cnc(C(=O)N2CCN3C(=O)c4ccncc4C23c2ccc(Cl)cc2)c1` (racemic) as the compound, how does the EC50 [1] read?
The EC50 was 750 nM.

What about the CC50 at 120 h [2] of the same compound?
The CC50 at 120 h was over 20000 nM.

With `Cn1cncc1C(=O)N1CCN2C(=O)c3ccncc3C21c1ccc(Cl)cc1` (racemic) as the compound, how does the EC50 [1] read?
The EC50 was 730 nM.

What about the CC50 at 120 h [2] of the same compound?
The CC50 at 120 h was over 20000 nM.

Which EC50 [1] does the source give for `Cn1cc(C(=O)N2CCN3C(=O)c4ccncc4C32c2ccc(Cl)cc2)c(C(F)(F)F)n1` (racemic) here?
Its EC50 is 31 nM.

What about the “Ratio EC50” value [3] of the same compound?
The value was 4.3.

And the CC50 at 120 h [2]?
Its CC50 at 120 h is over 16000 nM.

And the half-life [4]?
Its half-life is 5.6 h.

And the clearance [5]?
The clearance was 4 mL/min/kg.

And the Vd [6]?
Its Vd is 1.9 L/kg.

And the half-life [7]?
Its half-life is 7.1 h.

What about the Cmax [8] of the same compound?
The Cmax was 3.6 µM.

What about the bioavailability [9] of the same compound?
The bioavailability was 38%.

What about the Drug metabolism [10] of the same compound?
The Drug metabolism was “metabolite_detected”.

What about the Drug metabolism [11] of the same compound?
The Drug metabolism was “metabolite_detected”.

What about the Drug metabolism (Plasma [12]) of the same compound?
The Drug metabolism was “metabolite_detected”.

And the Drug metabolism (Plasma [13])?
Its Drug metabolism is “metabolite_detected”.

Which EC50 [1] does the source give for `Cn1cccc1C(=O)N1CCN2C(=O)c3ccncc3C21c1ccc(Cl)cc1` (racemic) here?
Its EC50 is 20 nM.

What about the “Ratio EC50” value [3] of the same compound?
Its value is 91.

What about the CC50 at 120 h [2] of the same compound?
Its CC50 at 120 h is over 20000 nM.

With `O=C(c1cccc(Cl)n1)N1CCN2C(=O)c3ccncc3C12c1ccc(Cl)cc1` (racemic) as the compound, how does the EC50 [1] read?
The EC50 was 110 nM.

What about the “Ratio EC50” value [3] of the same compound?
Its value is 27.

And the CC50 at 120 h [2]?
The CC50 at 120 h was over 17000 nM.

For `O=C(c1ccccn1)N1CCN2C(=O)c3ccncc3C12c1ccc(Cl)cc1` (racemic), which EC50 [1] is on record?
The EC50 was 770 nM.

What about the CC50 at 120 h [2] of the same compound?
The CC50 at 120 h was over 19000 nM.

Which results are given for `O=C(c1ccc2ccccc2n1)N1CCN2C(=O)c3ccncc3C12c1ccc(Cl)cc1` (racemic)?
EC50 [1]: 8500 nM; CC50 at 120 h [2]: > 17000 nM

For `O=C(c1cccnc1)N1CCN2C(=O)c3ccncc3C12c1ccc(Cl)cc1` (racemic), which EC50 [1] is on record?
Its EC50 is 210 nM.

What about the “Ratio EC50” value [3] of the same compound?
The value was 2.8.

And the CC50 at 120 h [2]?
Its CC50 at 120 h is over 51000 nM.

For `O=C(c1ccc(F)nc1)N1CCN2C(=O)c3ccncc3C12c1ccc(Cl)cc1` (racemic), which EC50 [1] is on record?
The EC50 was 93 nM.

And the “Ratio EC50” value [3]?
The value was 1.8.

And the CC50 at 120 h [2]?
The CC50 at 120 h was over 48000 nM.

What about the Drug metabolism [10] of the same compound?
Its Drug metabolism is “metabolite_detected”.

What about the Drug metabolism [11] of the same compound?
Its Drug metabolism is “metabolite_detected”.

And the Drug metabolism (Plasma [12])?
Its Drug metabolism is “metabolite_detected”.

What about the Drug metabolism (Plasma [13]) of the same compound?
Its Drug metabolism is “metabolite_detected”.
